Test results as given in paper PMC3638295 (International Journal of Medical Sciences, 2013).
No end group written: not given here.

Experiments:
DENV-2 = test: Plaque formation assay; type: cell-based, DENV-2 (strain New Guinea C); settings: dose-response curve
How it was run: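 LLC-MK2 monkey kidney cells (passage <50; DMEM + 10% FBS, 37°C, 5% CO2) were seeded at 3×10^5 cells/well and exposed to a mixture of about 200 PFU DENV-2 New Guinea C (grown in C6/36 cells) and peptide. Plaques per well were counted and normalized to untreated controls as percent inhibition. Run in triplicate.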

LLC-MK2 cells = test: Cytotoxicity, MTS cell viability assay; type: cell-based, Rhesus Monkey; settings: 1 to 500 µM peptide, 24, 48 and 72 hours, triplicate

AGVKDGKLDF [DET4] was tested, and the “maximum inhibition activity against DENV-2” value (DENV-2; at 500 µM, mean ± SD, triplicate) was 84.6% ± 5.6 and the IC50 (DENV-2; read-out: IC50 against DENV-2, LLC-MK2 cells) was 35 µM.

IGVRPGKLDL [DET3] was tested, and the “Toxicity compared to untreated control” value (LLC-MK2 cells) was “highest toxic effect compared to other peptides”.
